{"source": "ChEMBL document CHEMBL1136130", "about": "“Synthesis and biological evaluation of gambierol analogues” (Bioorg Med Chem Lett, 2003)"}
{"test": "Minimal lethal dose of compound expressed as toxicity against male mice (ddY strain) after intraperitoneal administration", "conditions": "mouse, in vivo, ip", "method_in_brief": "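Male ddY mice (12–17 g) received single intraperitoneal injections of HPLC-purified samples suspended in 1% Tween 60 at a range of dose levels. Lethality and neurological signs were observed. The minimal lethal dose is reported in mg/kg.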", "units": {"Min lethal dose": "mg/kg"}}
{"smiles": "C=CC/C=C\\C=C/[C@H]1O[C@H]2C[C@H]3O[C@H]4CC[C@H]5O[C@H]6C[C@@]7(C)O[C@@]8(C)[C@@H](O)C[C@H](CCCO)O[C@@H]8C[C@@H]7O[C@@H]6C[C@@H]5O[C@]4(C)C[C@]3(C)O[C@@H]2C=C[C@@H]1O", "Min lethal dose": 0.34}
{"smiles": "CC(=O)OC[C@H]1O[C@H]2C[C@H]3O[C@H]4CC[C@H]5O[C@H]6C[C@@]7(C)O[C@@]8(C)[C@@H](O)C[C@H](CCCO)O[C@@H]8C[C@@H]7O[C@@H]6C[C@@H]5O[C@]4(C)C[C@]3(C)O[C@@H]2CC[C@@H]1OC(C)=O", "Min lethal dose": "> 8.2"}
{"smiles": "CCCCC/C=C\\[C@H]1O[C@H]2C[C@H]3O[C@H]4CC[C@H]5O[C@H]6C[C@@]7(C)O[C@@]8(C)[C@@H](OCc9ccccc9)C[C@H](CCCOCc9ccccc9)O[C@@H]8C[C@@H]7O[C@@H]6C[C@@H]5O[C@]4(C)C[C@]3(C)O[C@@H]2CC[C@]1(C)O[Si](C)(C)C(C)(C)C", "Min lethal dose": "> 7.6"}
{"smiles": "C=CC/C=C\\C=C/[C@H]1O[C@H]2C[C@H]3O[C@H]4CC[C@H]5O[C@H]6C[C@@]7(C)O[C@@]8(C)[C@@H](O)C[C@H](CCCO)O[C@@H]8C[C@@H]7O[C@@H]6C[C@@H]5O[C@]4(C)C[C@]3(C)O[C@@H]2C=C[C@]1(C)O", "Min lethal dose": 0.05}
{"smiles": "C=CC/C=C\\C=C/[C@H]1O[C@H]2C[C@H]3O[C@H]4CC[C@H]5O[C@H]6C[C@@]7(C)O[C@@]8(C)[C@@H](O)C[C@H](CCCO)O[C@@H]8C[C@@H]7O[C@@H]6C[C@@H]5O[C@]4(C)C[C@]3(C)O[C@@H]2CC[C@]1(C)O", "Min lethal dose": 7.9}
{"smiles": "C[C@@]12O[C@]3(C)C[C@@H]4O[C@@H]5CC[C@@H]6O[C@@H]7C[C@@H]8O[C@H](CO)[C@@H](O)CC[C@H]8O[C@@]7(C)C[C@@]6(C)O[C@H]5C[C@H]4O[C@H]3C[C@H]1O[C@@H](CCCO)C[C@@H]2O", "Min lethal dose": "> 18.3"}
{"smiles": "C=CC/C=C\\C=C/[C@H]1O[C@H]2C[C@H]3O[C@H]4CC[C@H]5O[C@H]6C[C@@]7(C)O[C@@]8(C)[C@@H](O)C[C@H](CCCO)O[C@@H]8C[C@@H]7O[C@@H]6C[C@@H]5O[C@]4(C)C[C@]3(C)O[C@@H]2CC[C@@H]1O", "Min lethal dose": "> 11.9"}
